# “And” between values parts separate entries of the source, which are not always exact repeats. Identical values can stand only once. In all, about 370,000 compounds went through this assay and about 1,200 (0.32%) were called active. Only a selection was taken, and actives are over-represented in it overall. Unmarked numbers belong to inactive results.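 The calls were made as follows: active = inhibition above the mean of all tested compounds plus 3 SD, set per campaign (cut at about 25% in these data); inactive = the rest.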
# Molecular target: Tyrosyl-DNA phosphodiesterase 2 (Homo sapiens) (UniProt O95551)
# Experiment: human TDP2 enzyme inhibitors, primary screen, biochemical, epi absorbance, recombinant enzyme (AID 720702);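 also: 0% = DMSO with enzyme and 100% = buffer with substrate but no TDP2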
# Details: recombinant TDP2, T5PNP hydrolysis, p-nitrophenol absorbance 415 nm; at 12.8 µM; stronger effect = higher value
# Procedure, shortened: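 Test system: human TDP2 enzyme; Input: 120 nM TDP2 per well; Buffer or medium: Mg2+-containing Tris-HCl buffer, pH 7.5; Reagent: 5 mM T5PNP; Dosing: 12.8 µM single point, 1% DMSO; Incubation: reaction 2 h, 37 °C; Detection: p-Nitrophenol epi absorbance; Read-out: % inhibition relative to enzyme-containing and enzyme-free wells; Replicates: single well per compound.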
# Sequence of Tyrosyl-DNA phosphodiesterase 2 (Homo sapiens) (O95551 whole entry, looked up): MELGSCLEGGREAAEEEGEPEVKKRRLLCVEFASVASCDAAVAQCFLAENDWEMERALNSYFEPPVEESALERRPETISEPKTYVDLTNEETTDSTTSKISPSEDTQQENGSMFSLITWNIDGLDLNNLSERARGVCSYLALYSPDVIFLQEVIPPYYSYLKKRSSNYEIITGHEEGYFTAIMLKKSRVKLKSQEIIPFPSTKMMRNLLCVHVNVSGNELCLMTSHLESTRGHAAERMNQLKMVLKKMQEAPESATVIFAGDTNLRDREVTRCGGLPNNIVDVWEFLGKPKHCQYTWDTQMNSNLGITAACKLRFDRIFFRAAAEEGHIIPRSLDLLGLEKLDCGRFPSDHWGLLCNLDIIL
row,SMILES,inhibition
1,Cc1ccc(OCCCCN2CCCCC2)c(Br)c1,5.22%
2,COc1ccc(/C=C2/C(=O)N(c3ccccc3)N=C2C)c(OC)c1,3.07%
3,C=CCn1c(P(C)(=O)O)nc2ccccc21,2.29% and 0.31%
4,CN(C)c1ccc(C(CC(=O)O)C(=O)O)cc1 (configuration not stated),-4.74%
5,CCSC(C)CC1C/C(=N/O)c2c(C)noc2C1 (configuration not stated),4.33%
6,O=C(COC(=O)Cc1c[nH]c2ccccc12)NCCc1ccccc1,24.9% (active)
7,O=C(Nc1ccccc1F)C1C2C=CC3(O2)C1C(=O)N(c1cccnc1)C3C(=O)NC1CCCCC1 (configuration not stated),-0.47%
8,C=CCc1cc(C)ccc1OCCCn1ccnc1,-6.81%
9,CC(C)(C)N(Cc1ccccc1)C(=O)COC(=O)CCc1c[nH]c2ccccc12,-14.4%
10,COC(=O)C1CN(CCc2ccccc2)CCS(=O)(=O)N1Cc1cccc(Cl)c1 (configuration not stated),6.91%
11,COc1ccc(Cl)cc1NC(=O)CN1CCN(C(=O)N2CCOCC2)CC1,5.78%
12,CC(C)CCNC(=O)C1CCC(CNc2c(N3CCC(C)CC3)c(=O)c2=O)CC1 (configuration not stated),-1.37%
13,COC(=O)C1CN(CCc2ccccc2)CCS(=O)(=O)N1Cc1ccc(F)cc1 (configuration not stated),-8.99%
14,COc1ccccc1C1C(C#N)=C(N)Oc2c1c(-c1ccccc1)nn2-c1ccccc1 (configuration not stated),68.7% (active)
15,C/C(=N/O)c1ccc(N2C(=O)C3C4C=CC(C3C2=O)C2C3C(=O)N(c5ccc(/C(C)=N/O)cc5)C(=O)C3C42)cc1 (configuration not stated),-7.03%
16,Brc1ccc(COCCc2cn(Cc3ccccc3)c3ccccc23)cc1,-2.78%
17,O=C(CSc1ccc(-c2ccccn2)nn1)Nc1ccccc1,-4.03%
18,CCCCc1c(O)nc2n(c1=O)CCS2,7.5%
19,COc1cc(NC(=S)NNC(=O)CC(C)C)c(OC)cc1Cl,8.52%
20,C=CCN=C1NC(c2ccccc2)C(C(=O)OC)=C(C)N1Cc1ccc(C(F)(F)F)cc1 (configuration not stated),-7.84%
21,CC(C)C(C#CC1CC1)N(Cc1ccc2c(c1)OCO2)C(N)=NC(=O)/C=C/c1cccc(C(F)(F)F)c1 (configuration not stated),4.77%
22,N#C/C(C(=O)N1CCOCC1)=C1/SC(Cc2ccc(F)cc2)C(=O)N1c1ccccc1 (configuration not stated),2.43%

row,SMILES,inhibition
1,Oc1c(C=Nc2cccc3nsnc23)ccc2ccccc12,59.5% (active)
2,C=C(C)CNC(=O)c1ccc(OC2CCN(C(=O)COC)CC2)cc1,-0.83%
3,COc1ccccc1CCn1cnc(-c2ccccc2)c1C(C)C,-1.89%
4,Cc1ccc(S(=O)(=O)NNC(=S)NC(C)(C)C)cc1,0.38%
5,COc1ccc(C)cc1NC(=S)Nc1ccccc1SC,1.04%
6,CCOC(=O)c1c(C)n(C)c2ccc(OC)c(NS(=O)(=O)CC)c12,-7.66%
7,COc1cc(NC(=O)COC(=O)c2cnc(C)cn2)c(C)cc1[N+](=O)[O-],-5.59%
8,COc1ccc(-n2c(SCC(=O)Nc3ccc4c(c3)OCCO4)nnc2-c2ccc(Cl)cc2)cc1,-7.72%
9,CCN(CC)CCCN=C(N)N,1.59%
10,CCCCCCCCCCCCN1[C@@H](CC(C)=O)c2cc(F)cc(F)c2S1(=O)=O,2.78%
11,O=C(CSc1nnc2c(n1)[nH]c1ccccc12)NC1CCCCC1,-1.87%
12,Cc1ccc2nc(-c3ccc(NC(=O)CN(C)S(=O)(=O)c4ccccc4)cc3)sc2c1,-18.6%
13,O=C(COC(=O)CCc1c[nH]c2ccccc12)Nc1cccc(Cl)c1,9.41%
14,COc1ccc2c(c1)C(C)=CC(C)(C)N2C(=O)Nc1ccccc1,41.9% (active)
15,Cc1ccc(S(=O)(=O)N2CCC(C(=O)NCCC3=CCCCC3)CC2)cc1C,33.1% (active)
16,C=CCn1c(SCc2ccc(Cl)c(Cl)c2)nnc1C(CO)NC(=O)c1ccc(OC)cc1 (configuration not stated),-1.56%
17,CCc1ccccc1NC(=S)Nc1cc(OC)c(NC(=O)C(C)C)cc1OC,39.9% (active)
18,COc1ccc(CCNC(=O)COc2ccc3c(c2)OCO3)cc1,-6.66%
19,Cc1ccc(OCCCCc2c(C)n[nH]c2C)cc1,25.9% (active)
20,C=CCN1CN(S(=O)(=O)c2ccc(OC)cc2)c2nc3ccccc3nc21,-10.2%
21,O=C1OC(Oc2ccc(Br)cc2)(c2ccccc2)c2ccccc21 (configuration not stated),-5.92%
22,CCCCNC(=O)CCn1nc(-c2ccc(Cl)cc2)ccc1=O,29.2% (active)

row,SMILES,inhibition
1,CCN(CC)CCCNC(=O)CCn1nc(-c2ccc(Cl)cc2)ccc1=O,-8.35%
2,Cc1cc(OCC(=O)Nc2nccs2)c2c(C)c(C)c(=O)oc2c1,0.03%
3,COc1cc(CCC(=O)OCC(=O)Nc2cccc(S(N)(=O)=O)c2)cc(OC)c1OC,-0.17%
4,Cc1cc(C)c(OCCN2CC(C)OC(C)C2)c(Br)c1 (configuration not stated),30.7% (active)
5,CC(C)c1ccc(S(=O)(=O)N2CCC3(CC2)OCCO3)cc1,3.95%
6,COC(=O)CC1CCc2cc(C)cc(C(CC(C)C)NC(=O)[C@H](CC(C)C)NC(=O)OCc3ccccc3)c2O1 (some centres not stated),-0.76%
7,CCN(CC)CCCC(C)n1c2nc(=O)[nH]c(=O)c-2nc2cc(Cl)ccc21 (configuration not stated),24.6% (active)
8,N#Cc1c(N2CCCCC2)nc(N)c2c(N)nc(SCC(=O)O)cc12,7.63%
9,O=C(N[C@H](C(=O)N1CCC[C@H]1C(=O)NCCc1ccccc1Cl)c1ccccc1)c1ccccc1,3.26%
10,CCc1ccc(-c2nn(-c3ccccc3)cc2CSC(=N)N)cc1,-12%
11,Cc1cc(C)nc(NC(=S)N2CCN(c3ccc(C(F)(F)F)cn3)CC2)c1,-1.93%
12,COC(=O)[C@]12C[C@H](CC(=O)NCCc3ccccc3OC)C(=O)N(Cc3ccccc3)C1=C[C@H](C(C)C)O[C@@H]2C1CC1,-7.01%
13,COc1cc(/C=C/C(=O)n2cnc3ccccc32)cc(OC)c1OC,-7.12%
14,CCOc1ccc(C(CC(=O)O)NC(=O)C23CC4CC(CC(C4)C2)C3)cc1OC (configuration not stated),0.7%
15,COc1ccc(C2C(C#N)=C(N)Oc3n[nH]c(C)c32)cc1CN1CCN(c2ccc(F)cc2)CC1 (configuration not stated),2.94%
16,CC1CCN(c2ccc(C(=O)O)cc2NS(=O)(=O)c2ccc(Br)s2)CC1,4.53%
17,Cc1cc(C)nc(SC2CCCCC2NS(=O)(=O)c2ccc(Cl)cc2)n1 (configuration not stated),4.56%
18,Fc1ccc2nc(COCc3nc4ccc(F)cc4[nH]3)[nH]c2c1,-1.58%
19,c1coc(CCNc2ncnc3ccc(-c4ccc5c(c4)OCO5)cc23)c1,0.8%
20,COCCn1nnnc1C(c1cc2ccc(OC)cc2[nH]c1=O)N1CCc2ccccc2C1 (configuration not stated),41.1% (active)
21,COc1ccc(S(=O)(=O)N2CCOCC2)c(C)c1C,0.48%
22,Cc1cc(C)c(S(=O)(=O)c2ccc(F)cc2C)c(=O)[nH]1,8.26%

row,SMILES,inhibition
1,NC1=CC(=O)C(=O)c2cccnc21,70.4% (active)
2,Nc1ccc2nn(-c3ccc(Cl)cc3)nc2c1,30.9% (active)
3,CCOc1ccc(C(c2c(C)[nH][nH]c2=O)c2c(C)[nH][nH]c2=O)cc1OCC,25.3% (active)
4,Cc1nc2c(C(=O)NCc3cccs3)cnn2c(C)c1Cc1ccc(F)cc1,6.37%
5,N[C@@H](Cc1ccccc1)C(=O)N1CCC[C@@H]1C(=O)N1CCC2CCN(S(=O)(=O)c3ccccc3)CC21 (some centres not stated),2.14%
6,CCCn1c2ccccc2c2cnn(CC(=O)NCCCN3CCCCC3CC)c(=O)c21 (configuration not stated),-29.8%
7,CCOC(=O)c1ccc(NC(=O)c2c(N)n(C)c(=O)[nH]c2=O)cc1,3.07%
8,O=C1CC(c2ccc3c(c2)OCO3)N=C2N(CC3CC3)C/C(=C/c3ccccc3)N12 (configuration not stated),7.53%
9,C=CCN(C(=O)[C@@H](CCCC)[C@@H](O)c1ccc(Cl)cc1)c1ccccc1,-12.4%
10,O=C(NN1C(=O)C2C3C=CC(O3)C2C1=O)c1ccccc1 (configuration not stated),-12.4%
11,CCOc1c(Br)cc(/C=C2\C(=O)N(CCC#N)N=C2C)cc1OC,59.9% (active)
12,COc1ccccc1NC(=O)C1CCCN(c2cc(C)nc3ncnn23)C1 (configuration not stated),2.18%
13,C=CCO/N=C(\C)c1c(O)c(C)c(-c2ccccc2)n(-c2ccccc2)c1=O,-4.01%
14,CS(=O)(=O)N1CCCC(C(=O)N2CCOCC2)C1 (configuration not stated),7.83%
15,COC(=O)c1cc(S(=O)(=O)N2CCN(C(=O)C3CCCO3)CC2)cn1C (configuration not stated),-2.33%
16,CCCCCCCCc1c(O)nc(-n2[nH]c(C)c(CCO)c2=O)[nH]c1=O,41.6% (active)
17,COc1ccc(N(CC(=O)Nc2cc(OC)cc(OC)c2)S(=O)(=O)c2c(C)n[nH]c2C)cc1,10.8%
18,CC1CCCCC1NC(=O)c1cc(=O)[nH]c2ccccc12 (configuration not stated),6.87%
19,CCOC(=O)c1ccc(NC2Nc3cc(C)nn3S2)cc1 (configuration not stated),26.6% (active)
20,COC(=O)[C@]12C[C@H](CC(=O)N3CCOCC3)C(=O)N(Cc3ccc(Cl)cc3Cl)C1=C[C@H](COCc1ccccc1)O[C@@H]2C,12.9%
21,CCCc1c(C)nc2c(Br)cccc2c1Cl,3.31%

# From PubChem BioAssay AID720702 (The Scripps Research Institute Molecular Screening Center, 2013)
